Data from ChEMBL document CHEMBL3046087, “Aminomethylphosphonic acid accumulation in plant species treated with glyphosate” (J Agric Food Chem, 2008).

Experiments:
[1] = Drug level in Abutilon theophrasti (velvetleaf) at growth inhibition I50 level rate measured 7 days post treatment; assay type: organism-based; conditions: in vivo, read-out: Drug uptake
Outline: (§1)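 Greenhouse plants (28/22 °C, 13 h photoperiod) were sprayed with glyphosate at each species' I50 rate, with Tween 20-treated controls. Shoots were cut at 7 DAT and rinsed to remove surface herbicide. Pooled ground tissue (1 g) was water-extracted twice with sonication, acidified, and washed with methylene chloride. Extracts were derivatized with heptafluorobutanol/TFAA (90 °C, 1 h) and measured by GC-MS against derivatized standards, in duplicate.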

[2] = test system: Glycine max; assay: Drug level in non glyphosate-resistant Glycine max (soybean) assessed as AMPA level at growth inhibition I50 level rate measured 7 days post treatment; assay type: organism-based; conditions: in vivo, 168 h; outline: as §1
[3] = test system: Desmanthus illinoensis; assay: Ratio of compound to AMPA level in Desmanthus illinoensis (Illinois bundleflower) at growth inhibition I50 level rate measured 7 days post treatment; assay type: organism-based; conditions: in vivo, 168 h
Outline: (§2)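 Greenhouse plants (28/22 °C, 13 h photoperiod) were sprayed at each species' I50 rate with Tween 20 controls. Shoots were clipped 7 DAT and washed free of surface herbicide. Pooled ground tissue (1 g) was extracted twice with water under sonication. Extracts were derivatized with heptafluorobutanol/trifluoroacetic anhydride (90 °C, 1 h). Glyphosate and AMPA were quantified by GC-MS against derivatized standard curves, in duplicate.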

[4] = test system: Vigna unguiculata; assay: Drug level in Vigna unguiculata (cowpea) assessed as AMPA level at growth inhibition I50 level rate measured 7 days post treatment; assay type: organism-based; conditions: in vivo, 168 h; outline: as §1
[5] = Drug level in Lolium multiflorum (Italian ryegrass) at growth inhibition I50 level rate measured 7 days post treatment; assay type: organism-based; conditions: in vivo, read-out: Drug uptake; outline: as §1
[6] = test system: Erigeron canadensis; assay: Ratio of compound to AMPA level in Conyza canadensis (horseweed) at growth inhibition I50 level rate measured 7 days post treatment; assay type: organism-based; conditions: in vivo, 168 h; outline: as §2
[7] = test system: Sesbania herbacea; assay: Growth inhibition of Sesbania herbacea measured 14 days post treatment
[8] = test system: Desmanthus illinoensis; assay: Growth inhibition of Desmanthus illinoensis (Illinois bundleflower) measured 7 days post treatment; assay type: functional
[9] = test system: Glycine max; assay: Ratio of compound to AMPA level in glyphosate-resistant Glycine max (soybean) at growth inhibition I50 level rate measured 7 days post treatment; assay type: organism-based; conditions: in vivo, 168 h; outline: as §2
[10] = test system: Erigeron canadensis; assay: Growth inhibition of Conyza canadensis (horseweed) measured 7 days post treatment; assay type: functional
[11] = test system: Lolium multiflorum; assay: Induction of shikimate accumulation in Lolium multiflorum (Italian ryegrass) at growth inhibition I50 level rate measured 7 days post treatment (reference value: 904 ug/g tissue); assay type: functional
Outline: (§3)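 Plants were sprayed in the greenhouse at each species' I50 rate, with Tween 20 controls. Shoots were harvested at 7 DAT and rinsed free of surface glyphosate. Shikimic acid was measured by HPLC on a C18 column after 0.45 µm filtration, with 100 µL injected, isocratic 98% H2O (pH 3.0)/2% MeOH, at 1 mL flow.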

[12] = test system: Pueraria montana var. lobata; assay: Drug level in Pueraria montana var. lobata ( kudzu) assessed as AMPA level at growth inhibition I50 level rate measured 7 days post treatment; assay type: organism-based; conditions: in vivo, 168 h; outline: as §1
[13] = test system: Abutilon theophrasti; assay: Induction of shikimate accumulation in Abutilon theophrasti (velvetleaf) at growth inhibition I50 level rate measured 7 days post treatment (reference value: 2 ug/g tissue); assay type: functional; outline: as §3
[14] = test system: Lolium multiflorum; assay: Drug level in Lolium multiflorum (Italian ryegrass) assessed as AMPA level at growth inhibition I50 level rate measured 7 days post treatment; assay type: organism-based; conditions: in vivo, 168 h, BLD = below limit of detection; outline: as §1
[15] = test system: Erigeron canadensis; assay: Induction of shikimate accumulation in Conyza canadensis (horseweed) at growth inhibition I50 level rate measured 7 days post treatment (reference value: 251 ug/g tissue); assay type: functional; outline: as §3
[16] = test system: Senna occidentalis; assay: Ratio of compound to AMPA level in Senna occidentalis (coffee senna) at growth inhibition I50 level rate measured 7 days post treatment; assay type: organism-based; conditions: in vivo, 168 h; outline: as §2
[17] = test system: Vigna unguiculata; assay: Growth inhibition of Vigna unguiculata (cowpea) measured 14 days post treatment
[18] = Drug level in non glyphosate-resistant Glycine max (soybean) at growth inhibition I50 level rate measured 7 days post treatment; assay type: organism-based; conditions: in vivo, read-out: Drug uptake; outline: as §1
[19] = test system: Zea mays; assay: Growth inhibition of glyphosate-resistant Zea mays (maize) measured 7 days post treatment; assay type: functional
[20] = test system: Glycine max; assay: Ratio of compound to AMPA level in non glyphosate-resistant Glycine max (soybean) at growth inhibition I50 level rate measured 7 days post treatment; assay type: organism-based; conditions: in vivo, 168 h; outline: as §2
[21] = test system: Zea mays; assay: Growth inhibition of non glyphosate-resistant Zea mays (maize) measured 14 days post treatment
[22] = test system: Senna obtusifolia; assay: Ratio of compound to AMPA level in Senna obtusifolia (sicklepod) at growth inhibition I50 level rate measured 7 days post treatment; assay type: organism-based; conditions: in vivo, 168 h; outline: as §2
[23] = test system: Vigna unguiculata; assay: Ratio of compound to AMPA level in Vigna unguiculata (cowpea) at growth inhibition I50 level rate measured 7 days post treatment; assay type: organism-based; conditions: in vivo, 168 h; outline: as §2
[24] = Drug level in Pueraria montana var. lobata ( kudzu) at growth inhibition I50 level rate measured 7 days post treatment; assay type: organism-based; conditions: in vivo, read-out: Drug uptake; outline: as §1
[25] = test system: Zea mays; assay: Induction of shikimate accumulation in non glyphosate-resistant Zea mays (maize) at growth inhibition I50 level rate measured 7 days post treatment (reference value: 161 ug/g tissue); assay type: functional
[26] = Drug level in Conyza canadensis (horseweed) at growth inhibition I50 level rate measured 7 days post treatment; assay type: organism-based; conditions: erigeron canadensis, in vivo; read-out: Drug uptake; outline: as §1
[27] = test system: Glycine max; assay: Induction of shikimate accumulation in glyphosate-resistant Glycine max (soybean) at growth inhibition I50 level rate measured 7 days post treatment (reference value: 65 ug/g tissue); assay type: functional; outline: as §3
[28] = test system: Zea mays; assay: Drug level in glyphosate-resistant Zea mays (maize) assessed as AMPA level at growth inhibition I50 level rate measured 7 days post treatment; assay type: organism-based; conditions: in vivo, 168 h, BLD = below limit of detection; outline: as §1
[29] = test system: Glycine max; assay: Growth inhibition of non glyphosate-resistant Glycine max (soybean) measured 7 days post treatment; assay type: functional
[30] = test system: Zea mays; assay: Drug level in non glyphosate-resistant Zea mays (maize) assessed as AMPA level at growth inhibition I50 level rate measured 7 days post treatment; assay type: organism-based; conditions: in vivo, 168 h, BLD = below limit of detection; outline: as §1

## O=C(O)CNCP(=O)(O)O [GLYPHOSATE]
[1]
  concentration at 168 h: 678 ng/g
[2]
  Drug uptake: 668 ng/g
[3]
  Ratio: 2
[4]
  Drug uptake: 4765 ng/g
[5]
  concentration at 168 h: 7430 ng/g
[6]
  Ratio: 84
[7]
  I50: 456 gAi/ha
[8]
  I50: 272 gAi/ha
[9]
  Ratio: 49
[10]
  I50: 170 gAi/ha
[11]
  Activity: 6701 µg/g
[12]
  Drug uptake: 297 ng/g
[13]
  Activity: 159 µg/g
[14]
  Drug uptake: BLD
[15]
  Activity: 9101 µg/g
[16]
  Ratio: 21
[17]
  I50: 201 gAi/ha
[18]
  concentration at 168 h: 25000 ng/g
[19]
  I50: 93 gAi/ha
[20]
  Ratio: 38
[21]
  I50: 93 gAi/ha
[22]
  Ratio: 4
[23]
  Ratio: 6
[24]
  concentration at 168 h: 5560 ng/g
[25]
  Activity: 149 µg/g
[26]
  concentration at 168 h: 26300 ng/g
[27]
  Activity: 53 µg/g
[28]
  Drug uptake: BLD
[29]
  I50: 250 gAi/ha
[30]
  Drug uptake: BLD
